Experimental findings from ChEMBL document CHEMBL3112459, “Synthesis and assay of retro-α4β1 integrin-targeting motifs” (Eur J Med Chem, 2014) are described below.

Numbered stars: 1 amine (or outer) side, 2 acyl side, 3 side chain; on linkers, the order of the positions; unused ones are H or OH. Square brackets hold non-standard residues; d marks the D form. Peptide text beside a SMILES is read from it. * marks the point of attachment. X1 = O=C(Cc1ccc(N[*:1])cc1)[*:2]; NH(2-Me-phenyl) = Cc1ccccc1N*; CO = O=C([*:1])[*:2] A value given as a limit tells only on which side of the number the result lay.

A short description of data set [1]: (§1) Drug degradation in 100% mouse serum after 120 mins. Conditions: read-out: Drug degradation. In kind it is ADME, cell-free. Summed up: (§2)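 Peptides were dissolved in Tris buffer pH 7.4, and aliquots of a 10 mM stock were added to mouse serum (10 µL into 190 µL). Incubation was at 37 °C for 120 min. Withdrawn aliquots were quenched with glacial acetonitrile to precipitate proteins and analysed by RP-HPLC and ESI-MS. Runs were in triplicate and repeated three times.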

The target of data set [2] is T1, Integrin alpha-4/beta-1 (Homo sapiens, UniProt P05556+P13612). As to the kind of experiment: Inhibition of human alpha4beta1 integrin expressed in human Jurkat cells assessed as inhibition of cell adhesion to VCAM-1. It is filed as cell-based. Summed up: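 Jurkat cells (5 × 10⁵ per well) adhered to wells coated overnight at 4 °C with human recombinant VCAM-1. Wells were blocked with 1% BSA/HBSS for 30 min at 37 °C. Data are mean ± S.E.M.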

Data set [3] has as its target T1, Integrin alpha-4/beta-1. As to the kind of experiment: Displacement of [125I]-FN from human alpha4beta1 integrin expressed in human Jurkat cells by scintillation proximity assay. It is filed as cell-based. The procedure, abridged:
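Jurkat cells stably expressing human α4 integrin were the integrin source. The α4 integrin–anti-α4 antibody complex was captured on anti-rabbit IgG-coated scintillant microspheres. Soluble ¹²⁵I-human FN (~440 kDa) was the radioligand, incubated overnight, with counts read as cpm. IC50 values came from competition curves and were converted to Ki by Cheng–Prusoff. Data are mean ± S.E.M.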
(In general: Displacement assays read how much labelled ligand stays bound in the presence of the test substance.)

For data set [4], the system named is Jurkat. As to the kind of experiment: Cytotoxicity against human Jurkat cells by trypan blue exclusion assay. In kind it is cell-based.
Data set [5] relates to SK-MEL-24. Briefly: Cytotoxicity against human SK-MEL-24 cells by trypan blue exclusion assay. It is filed as cell-based.
Data set [6] addresses Integrin alpha-V/beta-3 (Homo sapiens, UniProt P05106+P06756). As to the kind of experiment: Inhibition of human alphavbeta3 integrin expressed in human SK-MEL-24 cells assessed as inhibition of cell adhesion to vitronectin. In kind it is cell-based.
Data set [7] relates to Serum. Described as §1. It is filed as ADME, cell-free. The note with it: 2 h. The procedure, abridged:
as §2

T1 sequence (P05556 whole entry): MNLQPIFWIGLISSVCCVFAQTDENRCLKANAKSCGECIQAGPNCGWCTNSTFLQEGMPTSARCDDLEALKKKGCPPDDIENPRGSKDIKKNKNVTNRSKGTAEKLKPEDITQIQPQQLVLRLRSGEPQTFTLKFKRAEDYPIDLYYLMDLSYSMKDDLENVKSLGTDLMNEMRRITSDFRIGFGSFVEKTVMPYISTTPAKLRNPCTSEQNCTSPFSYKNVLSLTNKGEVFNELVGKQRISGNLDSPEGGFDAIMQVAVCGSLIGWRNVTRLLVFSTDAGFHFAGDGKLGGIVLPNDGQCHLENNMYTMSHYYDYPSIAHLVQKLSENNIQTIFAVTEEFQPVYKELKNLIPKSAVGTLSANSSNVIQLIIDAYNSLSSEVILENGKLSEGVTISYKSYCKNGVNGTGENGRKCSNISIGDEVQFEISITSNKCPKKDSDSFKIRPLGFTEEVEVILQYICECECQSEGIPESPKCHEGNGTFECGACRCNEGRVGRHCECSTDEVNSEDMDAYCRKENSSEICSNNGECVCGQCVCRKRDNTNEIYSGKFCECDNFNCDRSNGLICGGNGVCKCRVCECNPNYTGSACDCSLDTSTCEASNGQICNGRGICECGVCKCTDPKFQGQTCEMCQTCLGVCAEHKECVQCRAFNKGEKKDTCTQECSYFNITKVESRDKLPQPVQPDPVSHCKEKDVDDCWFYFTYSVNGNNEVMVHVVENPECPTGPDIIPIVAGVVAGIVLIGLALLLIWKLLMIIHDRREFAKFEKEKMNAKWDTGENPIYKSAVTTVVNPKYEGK
T1 sequence (P13612 whole entry): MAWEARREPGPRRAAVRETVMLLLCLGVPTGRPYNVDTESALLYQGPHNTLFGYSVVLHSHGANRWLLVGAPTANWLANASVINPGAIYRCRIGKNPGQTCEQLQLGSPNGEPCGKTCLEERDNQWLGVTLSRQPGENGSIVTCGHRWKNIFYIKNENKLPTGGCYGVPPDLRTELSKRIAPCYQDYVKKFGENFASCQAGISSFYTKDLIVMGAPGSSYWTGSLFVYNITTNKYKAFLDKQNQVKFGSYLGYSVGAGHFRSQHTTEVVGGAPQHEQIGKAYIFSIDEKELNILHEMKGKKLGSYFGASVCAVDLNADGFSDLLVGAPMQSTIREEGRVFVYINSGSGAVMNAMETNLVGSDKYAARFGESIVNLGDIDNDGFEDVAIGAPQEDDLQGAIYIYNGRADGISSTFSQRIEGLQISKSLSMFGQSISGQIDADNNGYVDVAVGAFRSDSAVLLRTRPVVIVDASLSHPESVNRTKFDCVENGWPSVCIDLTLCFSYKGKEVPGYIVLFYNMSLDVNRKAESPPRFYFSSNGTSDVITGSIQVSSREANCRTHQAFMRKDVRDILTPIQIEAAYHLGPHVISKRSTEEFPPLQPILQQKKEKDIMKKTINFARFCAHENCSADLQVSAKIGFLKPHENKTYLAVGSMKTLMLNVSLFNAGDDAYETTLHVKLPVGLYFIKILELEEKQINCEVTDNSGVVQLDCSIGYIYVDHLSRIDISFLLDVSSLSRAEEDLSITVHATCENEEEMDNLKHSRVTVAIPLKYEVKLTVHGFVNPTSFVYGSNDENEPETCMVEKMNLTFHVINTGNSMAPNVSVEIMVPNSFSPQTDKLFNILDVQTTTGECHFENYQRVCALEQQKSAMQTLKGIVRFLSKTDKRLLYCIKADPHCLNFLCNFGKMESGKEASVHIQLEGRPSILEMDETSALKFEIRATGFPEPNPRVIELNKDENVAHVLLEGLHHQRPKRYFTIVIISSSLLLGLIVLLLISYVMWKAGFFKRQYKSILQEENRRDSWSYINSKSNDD
Sequence of Integrin alpha-V/beta-3 (P05106 27-788 limits assumed): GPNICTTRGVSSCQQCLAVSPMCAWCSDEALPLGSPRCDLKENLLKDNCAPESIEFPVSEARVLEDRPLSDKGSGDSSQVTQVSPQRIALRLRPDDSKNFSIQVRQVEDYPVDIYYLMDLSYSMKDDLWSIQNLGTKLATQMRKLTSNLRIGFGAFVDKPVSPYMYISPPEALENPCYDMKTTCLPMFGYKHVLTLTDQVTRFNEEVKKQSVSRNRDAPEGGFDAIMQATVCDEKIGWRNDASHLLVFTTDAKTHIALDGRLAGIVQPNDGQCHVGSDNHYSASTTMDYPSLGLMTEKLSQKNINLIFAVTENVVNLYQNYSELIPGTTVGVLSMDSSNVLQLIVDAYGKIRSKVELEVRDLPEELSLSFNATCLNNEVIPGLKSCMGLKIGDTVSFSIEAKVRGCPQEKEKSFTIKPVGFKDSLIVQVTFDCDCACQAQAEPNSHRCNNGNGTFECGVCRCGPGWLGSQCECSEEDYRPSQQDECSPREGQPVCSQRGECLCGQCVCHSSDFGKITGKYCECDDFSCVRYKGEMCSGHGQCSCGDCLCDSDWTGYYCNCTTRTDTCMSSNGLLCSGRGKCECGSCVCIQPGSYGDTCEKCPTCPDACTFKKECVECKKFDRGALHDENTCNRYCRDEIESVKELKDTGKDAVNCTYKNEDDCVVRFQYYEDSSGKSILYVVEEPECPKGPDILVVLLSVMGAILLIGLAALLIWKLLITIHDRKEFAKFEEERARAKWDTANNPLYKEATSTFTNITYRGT
Sequence of Integrin alpha-V/beta-3 (P06756 31-889 limits assumed): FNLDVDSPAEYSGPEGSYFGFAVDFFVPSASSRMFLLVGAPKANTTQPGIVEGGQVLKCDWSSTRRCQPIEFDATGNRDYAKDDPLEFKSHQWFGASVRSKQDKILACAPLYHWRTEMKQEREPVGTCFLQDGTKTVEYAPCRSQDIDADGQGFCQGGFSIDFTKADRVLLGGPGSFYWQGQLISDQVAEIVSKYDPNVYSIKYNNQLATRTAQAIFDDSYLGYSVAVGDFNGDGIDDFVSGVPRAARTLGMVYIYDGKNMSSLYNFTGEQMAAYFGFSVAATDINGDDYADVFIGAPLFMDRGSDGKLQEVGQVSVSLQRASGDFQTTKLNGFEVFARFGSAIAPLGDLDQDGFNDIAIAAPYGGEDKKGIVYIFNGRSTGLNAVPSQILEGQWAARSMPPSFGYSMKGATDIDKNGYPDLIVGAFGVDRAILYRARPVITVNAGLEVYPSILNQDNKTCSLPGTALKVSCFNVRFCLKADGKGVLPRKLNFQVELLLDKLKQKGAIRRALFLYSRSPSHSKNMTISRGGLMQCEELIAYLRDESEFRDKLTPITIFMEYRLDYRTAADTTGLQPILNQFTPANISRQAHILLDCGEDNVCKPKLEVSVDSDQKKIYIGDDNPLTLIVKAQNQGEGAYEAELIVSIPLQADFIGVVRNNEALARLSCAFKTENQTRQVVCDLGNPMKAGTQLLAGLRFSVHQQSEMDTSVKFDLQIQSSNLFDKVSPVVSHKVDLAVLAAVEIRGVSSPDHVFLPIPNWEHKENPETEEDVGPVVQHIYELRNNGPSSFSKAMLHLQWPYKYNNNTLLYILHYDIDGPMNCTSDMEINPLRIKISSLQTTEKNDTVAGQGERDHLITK
Sequence of Integrin alpha-V/beta-3 (P06756 891-1048 limits assumed): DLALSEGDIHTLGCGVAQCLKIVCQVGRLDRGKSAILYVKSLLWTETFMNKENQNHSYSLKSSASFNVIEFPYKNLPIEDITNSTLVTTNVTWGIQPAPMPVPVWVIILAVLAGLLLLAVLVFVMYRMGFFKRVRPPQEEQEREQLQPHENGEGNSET

As usually defined, the IC50 is the concentration that gives 50% inhibition. In general, Ki refers to a dissociation constant, usually derived from enzyme kinetics or from competition with a known ligand. For the compound `Cc1ccccc1NC(=O)Nc1ccc(CNC(=O)[C@H]2CCN(C(=O)C[C@H](NC(=O)Cc3ccccc3)C(=O)O)C2)cc1`, the metabolised at 2 h in data set [1] was < 5%. The IC50 in data set [2] is 93 nM; in data set [3], 290 nM; in data set [6], > 100000 nM. For the same compound, the inhibition result in data set [2] and in data set [3] was “Dose-dependent effect” throughout. Besides, the Ki in data set [3] worked out at 180 nM. Further, the Activity result in data set [4] and in data set [5] was “Non-toxic” each time.
With `Cc1ccccc1NC(=O)Nc1ccc(CC(=O)N[C@@H](CC(C)C)C(=O)N[C@@H](CC(=O)O)C(=O)N[C@H](C(=O)N2CCC[C@H]2C(=O)O)C(C)C)cc1` ({NH(2-Me-phenyl)-CO}-[X1]LDVP-OH), in data set [7], the Stability entry is reported as “Unstable”. The inhibition entry in data set [2] and in data set [3] was “Dose-dependent effect” each time.
Turning to `Cc1ccccc1NC(=O)Nc1ccc(CNC(=O)[C@H]2CCN(C(=O)[C@H](CC(=O)O)NC(=O)Cc3ccccc3)C2)cc1`, the metabolised at 2 h in data set [1] turned out to be 10%. In addition, the IC50 in data set [2] was 80 nM; in data set [3], 100 nM; in data set [6], > 100000 nM. Further, the inhibition result in data set [2] and in data set [3] was “Dose-dependent effect” throughout. In data set [3], this compound returned a Ki of 60 nM. Also, the Activity result in data set [4] and in data set [5] was “Non-toxic” throughout.
Consider `Cc1ccccc1NC(=O)Nc1ccc(CNC(=O)[C@H]2CCN(C(=O)[C@H](CC(=O)O)NC(=O)c3c(Cl)cccc3Cl)C2)cc1`, for which, in data set [2], the IC50 is > 100000 nM. For the same compound, in data set [3], the IC50 was 3900 nM, the Ki came to 2400 nM and the inhibition result is “Dose-dependent effect”.
Consider `Cc1ccccc1NC(=O)Nc1ccc(CNC(=O)[C@H]2CCN(C(=O)C[C@H](NC(=O)c3c(Cl)cccc3Cl)C(=O)O)C2)cc1`, for which the IC50 in data set [2] is > 100000 nM. Also, in data set [3], the IC50 was > 100000 nM and the Ki is > 100000 nM.
For `Cc1ccccc1NC(=O)Nc1ccc(CC(=O)N2CC[C@H](C(=O)N[C@@H](CC(=O)O)C(=O)OCc3ccccc3)C2)cc1`, in data set [2], the IC50 is > 100000 nM. For the same compound, in data set [3], the IC50 was > 100000 nM and the Ki is > 100000 nM.
